Source: ChEMBL document CHEMBL5579886, “Selective Degradation of MLK3 by a Novel CEP1347-VHL-02 PROTAC Compound Limits the Oncogenic Potential of TNBC” (J Med Chem, 2024)
The source made the active and inactive calls. No cut-off for these calls is given here.

What was measured:
[1] = target: T1, von Hippel-Lindau disease tumor suppressor/Mitogen-activated protein kinase kinase kinase 11 (Homo sapiens, UniProt Q16584+P40337); assay: PROTAC activity at VHL/MLK3 in human MCF7 cells assessed as half life of protein degradation at 1 uM by Western blot analysis; assay type: cell-based
In short: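 Endogenous MLK3: cells seeded at 100 000/well, treated next day with 1 μM PROTAC for 4–48 h, DMSO control; immunoblot with GAPDH or β-actin loading control. Remaining MLK3 quantified over time and t1/2 derived.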
Target sequence in this assay (P40337 whole entry, looked up): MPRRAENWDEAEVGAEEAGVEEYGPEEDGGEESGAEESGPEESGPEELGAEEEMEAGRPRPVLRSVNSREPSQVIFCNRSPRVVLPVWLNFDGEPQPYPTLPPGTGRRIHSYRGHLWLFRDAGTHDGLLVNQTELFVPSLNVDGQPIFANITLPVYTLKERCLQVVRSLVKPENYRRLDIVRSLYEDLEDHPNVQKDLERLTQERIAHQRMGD
Target sequence in this assay (Q16584 whole entry, looked up): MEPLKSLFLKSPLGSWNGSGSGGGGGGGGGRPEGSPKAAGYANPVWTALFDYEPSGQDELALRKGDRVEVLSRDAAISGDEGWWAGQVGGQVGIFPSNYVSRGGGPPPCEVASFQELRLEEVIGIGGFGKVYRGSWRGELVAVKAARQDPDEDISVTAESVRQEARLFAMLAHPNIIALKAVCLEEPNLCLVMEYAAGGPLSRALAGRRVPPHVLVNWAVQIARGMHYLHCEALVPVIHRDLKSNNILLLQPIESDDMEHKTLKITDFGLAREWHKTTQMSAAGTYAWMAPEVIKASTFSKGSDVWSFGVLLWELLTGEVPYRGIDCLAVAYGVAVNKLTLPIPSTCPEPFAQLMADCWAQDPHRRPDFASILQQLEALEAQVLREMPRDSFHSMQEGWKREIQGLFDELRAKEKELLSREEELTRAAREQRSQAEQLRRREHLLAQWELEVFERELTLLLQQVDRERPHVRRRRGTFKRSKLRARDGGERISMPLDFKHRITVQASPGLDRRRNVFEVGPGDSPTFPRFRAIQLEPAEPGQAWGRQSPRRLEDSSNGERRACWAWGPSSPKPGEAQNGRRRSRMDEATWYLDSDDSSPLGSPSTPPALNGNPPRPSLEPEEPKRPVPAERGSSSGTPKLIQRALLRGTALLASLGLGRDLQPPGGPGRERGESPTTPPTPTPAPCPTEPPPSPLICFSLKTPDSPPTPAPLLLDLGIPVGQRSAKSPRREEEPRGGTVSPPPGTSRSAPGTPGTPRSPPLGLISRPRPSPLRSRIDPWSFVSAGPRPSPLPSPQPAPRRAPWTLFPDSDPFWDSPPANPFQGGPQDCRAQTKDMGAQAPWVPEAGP

MDA-MB-468 [2] = assay: Effect on ERK pathway in human MDA-MB-468 cells at 1 uM measured after 24 hrs by immunoblot analysis; assay type: functional, cell-based
[3] = target: T1, von Hippel-Lindau disease tumor suppressor/Mitogen-activated protein kinase kinase kinase 11; assay: PROTAC activity at VHL/MLK3 in carfilzomib-treated human MCF7 cells assessed as protein degradation at 1 uM measured after 7 hrs by immunoblot analysis; assay type: cell-based
In short: (§1)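 MCF-7 and MDA-MB-468 cells were seeded at 100 000/well. The next day they were pretreated with 1 μM carfilzomib for 1 h, then treated with 1 μM PROTAC for 7 h, with DMSO as control. Endogenous MLK3 was measured by immunoblot of RIPA lysates.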
Target sequence in this assay (P40337 whole entry, looked up): as the sequence (P40337 whole entry, looked up) above
Target sequence in this assay (Q16584 whole entry, looked up): as the sequence (Q16584 whole entry, looked up) above

MDA-MB-468 [4] = assay: Inhibition of cell migration in human MDA-MB-468 cells at 1 uM incubated for 24 hrs by transwell assay; assay type: functional, cell-based
In short: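 Boyden inserts, 8 μm pores: 200 000 cells in serum-free DMEM with 1 μM PROTAC or DMSO, 20% FBS DMEM below as chemoattractant, 24 h at 37 °C, 5% CO2. Migrated cells fixed, crystal violet stained and counted by image analysis; at least three repeats.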

[5] = target: T2, von Hippel-Lindau disease tumor suppressor/Mitogen-activated protein kinase kinase kinase 21 (Homo sapiens) (UniProt P40337+Q5TCX8); assay: PROTAC activity at VHL/DOX-inducible MLK4 (unknown origin) overexpressed in human A-375 cells assessed as protein degradation at 0.1 to 5 uM incubated for 24 hrs by immunoblot analysis; assay type: cell-based; conditions: dose 0.1-5 µM
In short: (§2)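 A375 cells carried lentiviral DOX-inducible MLK1, MLK2 or MLK4 and were grown in RPMI-1640 with 10% FBS. Cells were seeded at 100 000/well and induced with 1 μg/mL DOX. After 24 h they were treated at 0.1–5 μM for 24 h, with DMSO as control. Levels were read by ECL immunoblot of RIPA lysates, with GAPDH or β-actin loading control.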

[6] = target: T3, von Hippel-Lindau disease tumor suppressor/Mitogen-activated protein kinase kinase kinase 10 (Homo sapiens) (UniProt Q02779+P40337); assay: PROTAC activity at VHL/DOX-inducible MLK2 (unknown origin) overexpressed in human A-375 cells assessed as protein degradation at 0.1 to 5 uM incubated for 24 hrs by immunoblot analysis; assay type: cell-based; conditions: dose 0.1-5 µM; in short: as §2
[7] = target: T2, von Hippel-Lindau disease tumor suppressor/Mitogen-activated protein kinase kinase kinase 21 (Homo sapiens); assay: PROTAC activity at VHL/MLK4 in human MDA-MB-468 cells assessed as protein degradation at 1 uM incubated for 24 hrs by immunoblot analysis; assay type: cell-based
In short: (§3)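 Endogenous MLK1, MLK2 or MLK4 levels in MCF-7 and MDA-MB-468 cells. Cells were grown in high-glucose DMEM with 10% FBS, seeded at 100 000 cells/well and treated the next day for 24 h, with DMSO as control. Lysis was in RIPA with protease inhibitor, followed by 10% SDS-PAGE, nitrocellulose transfer and ECL immunoblot with GAPDH or β-actin as loading control.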

MCF7 [8] = assay: Effect on ERK pathway in human MCF7 cells at 1 uM measured after 24 hrs by immunoblot analysis; assay type: functional, cell-based
[9] = target: T2, von Hippel-Lindau disease tumor suppressor/Mitogen-activated protein kinase kinase kinase 21 (Homo sapiens); assay: PROTAC activity at VHL/MLK4 in human MCF7 cells assessed as protein degradation at 1 uM incubated for 24 hrs by immunoblot analysis; assay type: cell-based; in short: as §3
MCF7 [10] = assay: Inhibition of colony formation in human MCF7 cells harboring siMLK3 by crystal violet staining based analysis; assay type: functional, cell-based
In short: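 MCF-7 or MDA-MB-468 seeded at 10 000 cells/well, transfected next day with MAP3K11 SMARTpool siRNA or nontargeting control siRNA; crystal violet staining 7 days after transfection. Knockdown confirmed by immunoblot.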

[11] = target: T1, von Hippel-Lindau disease tumor suppressor/Mitogen-activated protein kinase kinase kinase 11; assay: PROTAC activity at VHL/MLK3 in human MCF7 cells assessed as protein degradation measured after 24 hrs by Western blot analysis; assay type: cell-based
In short: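 Endogenous MLK3: cells seeded at 100 000/well, treated next day for 24 h with PROTAC at 0.1–5 μM, DMSO control; immunoblot with GAPDH or β-actin loading control. Remaining MLK3 percentage plotted against concentration to derive DC50 and Dmax.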
Target sequence in this assay (Q16584 whole entry): as the sequence (Q16584 whole entry, looked up) above
Target sequence in this assay (P40337 whole entry): as the sequence (P40337 whole entry, looked up) above

[12] = target: T3, von Hippel-Lindau disease tumor suppressor/Mitogen-activated protein kinase kinase kinase 10 (Homo sapiens); assay: PROTAC activity at VHL/MLK2 in human MCF7 cells assessed as protein degradation at 1 uM incubated for 24 hrs by immunoblot analysis; assay type: cell-based; in short: as §3
MCF7 [13] = assay: Growth inhibition of human MCF7 cell spheroids in low-attachment surface at 1 uM incubated for 10 days; assay type: functional, cell-based; conditions: time 10.0 day
In short: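 Cells grown 10 days in low-attachment surface plates in medium containing 1 μM PROTAC or DMSO; spheroid growth assessed.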

[14] = target: T1, von Hippel-Lindau disease tumor suppressor/Mitogen-activated protein kinase kinase kinase 11; assay: PROTAC activity at VHL/MLK3 in carfilzomib-treated human MDA-MB-468 cells assessed as protein degradation at 1 uM measured after 7 hrs by immunoblot analysis; assay type: cell-based; in short: as §1
Target sequence in this assay (P40337 whole entry, looked up): as above
Target sequence in this assay (Q16584 whole entry, looked up): as the sequence (Q16584 whole entry, looked up) above

MCF7 [15] = assay: Growth inhibition of human MCF7 cell spheroids in hydrogel at 1 uM incubated for 10 days; assay type: functional, cell-based; conditions: time 10.0 day
In short: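 4000 cells plated on top of hydrogels and grown 10 days with 1 μM PROTAC or DMSO; spheroid formation and size scored.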

T2 sequence (P40337 whole entry, looked up): as the sequence (P40337 whole entry, looked up) above
T2 sequence (Q5TCX8 whole entry, looked up): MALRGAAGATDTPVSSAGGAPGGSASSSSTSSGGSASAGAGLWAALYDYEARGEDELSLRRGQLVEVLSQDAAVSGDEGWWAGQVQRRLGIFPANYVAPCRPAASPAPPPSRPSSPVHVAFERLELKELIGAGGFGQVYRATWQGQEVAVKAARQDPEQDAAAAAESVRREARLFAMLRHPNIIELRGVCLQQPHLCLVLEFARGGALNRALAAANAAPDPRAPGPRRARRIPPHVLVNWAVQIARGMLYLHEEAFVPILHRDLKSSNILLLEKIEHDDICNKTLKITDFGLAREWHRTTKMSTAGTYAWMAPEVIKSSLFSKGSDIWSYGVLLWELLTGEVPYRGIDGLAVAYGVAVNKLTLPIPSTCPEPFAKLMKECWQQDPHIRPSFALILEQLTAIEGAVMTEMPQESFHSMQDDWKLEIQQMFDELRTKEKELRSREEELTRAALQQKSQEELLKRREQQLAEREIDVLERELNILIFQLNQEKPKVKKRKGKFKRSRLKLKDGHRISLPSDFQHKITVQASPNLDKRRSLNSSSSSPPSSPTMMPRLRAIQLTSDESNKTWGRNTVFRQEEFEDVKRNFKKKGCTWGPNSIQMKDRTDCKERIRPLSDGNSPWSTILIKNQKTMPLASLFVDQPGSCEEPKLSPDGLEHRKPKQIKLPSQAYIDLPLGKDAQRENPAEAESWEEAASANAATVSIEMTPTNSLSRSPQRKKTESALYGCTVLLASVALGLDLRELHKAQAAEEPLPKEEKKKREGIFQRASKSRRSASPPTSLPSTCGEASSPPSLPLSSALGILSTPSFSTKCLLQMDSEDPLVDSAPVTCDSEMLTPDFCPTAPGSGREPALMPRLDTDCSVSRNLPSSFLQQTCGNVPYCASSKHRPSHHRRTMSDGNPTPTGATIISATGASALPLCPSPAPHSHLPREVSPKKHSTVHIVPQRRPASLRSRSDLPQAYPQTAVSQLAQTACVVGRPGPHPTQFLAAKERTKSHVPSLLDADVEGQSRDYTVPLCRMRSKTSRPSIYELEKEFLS
T3 sequence (P40337 whole entry, looked up): as the sequence (P40337 whole entry, looked up) above
T3 sequence (Q02779 whole entry, looked up): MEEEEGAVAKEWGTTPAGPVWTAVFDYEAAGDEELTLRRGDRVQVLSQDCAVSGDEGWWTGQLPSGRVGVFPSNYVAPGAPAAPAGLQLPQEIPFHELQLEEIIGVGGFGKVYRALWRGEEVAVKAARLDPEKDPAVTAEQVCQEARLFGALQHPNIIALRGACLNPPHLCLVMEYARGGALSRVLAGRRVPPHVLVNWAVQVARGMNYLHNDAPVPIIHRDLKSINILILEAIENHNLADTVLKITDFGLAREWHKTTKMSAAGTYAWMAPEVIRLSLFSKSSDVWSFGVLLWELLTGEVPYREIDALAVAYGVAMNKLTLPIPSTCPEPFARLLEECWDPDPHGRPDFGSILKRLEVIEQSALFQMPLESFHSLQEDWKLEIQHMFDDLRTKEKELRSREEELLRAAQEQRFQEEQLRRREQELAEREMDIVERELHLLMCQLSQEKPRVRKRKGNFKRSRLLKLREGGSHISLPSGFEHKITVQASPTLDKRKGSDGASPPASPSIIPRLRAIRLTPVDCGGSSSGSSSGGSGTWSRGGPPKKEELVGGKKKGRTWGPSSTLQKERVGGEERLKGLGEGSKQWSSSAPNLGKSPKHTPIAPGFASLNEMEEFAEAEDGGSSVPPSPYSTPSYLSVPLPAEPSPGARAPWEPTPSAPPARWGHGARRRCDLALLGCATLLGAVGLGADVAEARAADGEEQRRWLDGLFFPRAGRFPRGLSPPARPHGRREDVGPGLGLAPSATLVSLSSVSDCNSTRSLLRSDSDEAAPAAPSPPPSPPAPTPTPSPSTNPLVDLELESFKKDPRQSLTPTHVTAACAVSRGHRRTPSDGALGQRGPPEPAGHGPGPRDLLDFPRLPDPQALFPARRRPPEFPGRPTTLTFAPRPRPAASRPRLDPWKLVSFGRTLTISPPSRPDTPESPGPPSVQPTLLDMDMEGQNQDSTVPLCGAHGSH

Question: `CCSCc1ccc2c(c1)c1c3c(c4c5cc(CSCC)ccc5n5c4c1n2[C@H]1C[C@](O)(C(=O)NCCOCCOCCOCC(=O)N[C@H](C(=O)N2C[C@H](O)C[C@H]2C(=O)N[C@@H](C)c2ccc(-c4scnc4C)cc2)C(C)(C)C)[C@]5(C)O1)CNC3=O` was tested. Which T1/2 [1] did it give?
Answer: 2.5 h

Question: What about the Activity (MDA-MB-468 [2]) of the same compound?
Answer: inactive

Question: What about the Activity [3] of the same compound?
Answer: inactive

Question: And the inhibition (MDA-MB-468 [4])?
Answer: Active

Question: What about the Activity [5] of the same compound?
Answer: inactive

Question: And the Activity [6]?
Answer: inactive

Question: What about the Activity [7] of the same compound?
Answer: inactive

Question: And the Activity (MCF7 [8])?
Answer: inactive

Question: What about the Activity [9] of the same compound?
Answer: inactive

Question: And the inhibition (MCF7 [10])?
Answer: inactive

Question: What about the DC50 [11] of the same compound?
Answer: 50 nM

Question: What about the Activity [12] of the same compound?
Answer: inactive

Question: And the “growth inhibition (GI)” value (MCF7 [13])?
Answer: inactive

Question: What about the Activity [14] of the same compound?
Answer: inactive

Question: What about the “growth inhibition (GI)” value (MCF7 [15]) of the same compound?
Answer: inactive
